Laboratory results as given in ChEMBL document CHEMBL1150584, “Antifungal stilbenoids from Stemona collinsae” (J Nat Prod, 2002).
Values after ≈ are worked out from the molar mass of the structure shown. Active and inactive are the calls of the source. No cut-off for these calls is given here.

What was measured:
Cladosporium herbarum [1] = assay: Growth inhibition of Cladosporium herbarum VIAM MA1511 at 10 ug by bioautography test; type: functional, organism-based
Pyricularia grisea = assay: Inhibition of germ tube formation in Pyricularia grisea VIAM MA1628 after 16 hrs by microdilution technique; type: functional, organism-based
In short: (§1)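 Germ tube inhibition by 2-fold serial microdilution in 4% malt extract broth. Compound stock of 2 mg in 250 µL acetone plus 4.75 mL malt extract with 0.2% Tween 80; negative control was stock without compound. Spores added at 10⁴ CFU/mL, incubated 16 h at room temperature, stopped with lactophenol blue. Mycelial size taken as pixel counts from images of 10 germinated conidia per well. Probit-log estimates over 200–0.1 µg/mL; MIC = lowest concentration with no germination.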

Botrytis cinerea [2] = assay: Inhibition of germ tube formation in Botrytis cinerea VIAM MA2725 at 1.6 to 200 ug/ml after 16 hrs by microdilution technique; type: functional
In short: (§2)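 Stock (2 mg in 250 µL acetone plus 4.75 mL 4% malt extract, emulsified with 0.2% Tween 80) serially 2-fold microdiluted in 4% malt extract broth. Conidia were added at 10⁴ CFU/mL, then incubated 16 h at room temperature and stopped with lactophenol blue. Mycelial size was taken as pixel counts from images of 10 germinated conidia per well. Probit-log estimates covered 200–0.1 µg/mL. Controls were vehicle stock and benomyl.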

Botrytis cinerea [3] = assay: Inhibition of germ tube formation in Botrytis cinerea VIAM MA2725 after 16 hrs by microdilution technique; type: functional, organism-based; in short: as §2
Alternaria citri = assay: Inhibition of germ tube formation in Alternaria citri VIAM MA1627 after 16 hrs by microdilution technique; type: functional, organism-based; in short: as §2
Cladosporium herbarum [4] = assay: Inhibition of germ tube formation in Cladosporium herbarum VIAM MA1511 after 16 hrs by microdilution technique; type: functional, organism-based; in short: as §2
Fusarium avenaceum [5] = assay: Inhibition of germ tube formation in Fusarium avenaceum VIAM MA1512 after 16 hrs by microdilution technique; type: functional, organism-based; in short: as §2
Fusarium avenaceum [6] = assay: Inhibition of germ tube formation in Fusarium avenaceum VIAM MA1512 at 1.6 to 200 ug/ml after 16 hrs by microdilution technique; type: functional; in short: as §2
Botrytis cinerea [7] = assay: Inhibition of germ tube formation in Botrytis cinerea VIAM MA2725 at 0.4 to 200 ug/ml after 16 hrs by microdilution technique; type: functional; in short: as §1
Cladosporium herbarum [8] = assay: Inhibition of germ tube formation in Cladosporium herbarum VIAM MA1511 at 0.4 to 200 ug/ml after 16 hrs by microdilution technique; type: functional; in short: as §1

SMILES: COc1cc(O)c(C)c(-c2cc3c(O)cccc3o2)c1
- Activity (Cladosporium herbarum [1]): Active

SMILES: Oc1cc(O)cc(-c2cc3ccccc3o2)c1
- Activity (Cladosporium herbarum [1]): Active

SMILES: COc1ccccc1CCc1cc(O)cc(O)c1 [STILBOSTEMIN A]
- EC50 (Pyricularia grisea): 46 µg/mL (≈ 188 µM)
- EC90 (Pyricularia grisea): > 200 µg/mL
- MIC (Pyricularia grisea): > 200 µg/mL
- Activity (Cladosporium herbarum [1]): Active
- inhibition (INH) (Botrytis cinerea [2]): 30%
- MIC (Botrytis cinerea [3]): > 200 µg/mL
- EC50 (Alternaria citri): 70 µg/mL (≈ 287 µM)
- EC90 (Alternaria citri): > 200 µg/mL
- MIC (Alternaria citri): > 200 µg/mL
- EC50 (Cladosporium herbarum [4]): > 200 µg/mL
- EC90 (Cladosporium herbarum [4]): > 200 µg/mL
- MIC (Cladosporium herbarum [4]): > 200 µg/mL
- EC50 (Fusarium avenaceum [5]): > 200 µg/mL
- EC90 (Fusarium avenaceum [5]): > 200 µg/mL
- MIC (Fusarium avenaceum [5]): > 200 µg/mL

SMILES: COc1cc(O)cc(-c2cc3c(O)cccc3o2)c1 [STEMOFURAN B]
- EC50 (Pyricularia grisea): 1.4 µg/mL (≈ 5.46 µM)
- EC90 (Pyricularia grisea): 52 µg/mL (≈ 203 µM)
- MIC (Pyricularia grisea): 50 µg/mL (≈ 195 µM)
- Activity (Cladosporium herbarum [1]): Active
- EC50 (Botrytis cinerea [3]): 8 µg/mL (≈ 31.2 µM)
- EC90 (Botrytis cinerea [3]): > 200 µg/mL
- MIC (Botrytis cinerea [3]): > 200 µg/mL
- EC50 (Alternaria citri): 5 µg/mL (≈ 19.5 µM)
- EC90 (Alternaria citri): 128 µg/mL (≈ 499 µM)
- MIC (Alternaria citri): 200 µg/mL (≈ 780 µM)
- EC50 (Cladosporium herbarum [4]): 183 µg/mL (≈ 714 µM)
- EC90 (Cladosporium herbarum [4]): > 200 µg/mL
- MIC (Cladosporium herbarum [4]): > 200 µg/mL
- EC50 (Fusarium avenaceum [5]): 10 µg/mL (≈ 39 µM)
- EC90 (Fusarium avenaceum [5]): > 200 µg/mL
- MIC (Fusarium avenaceum [5]): > 200 µg/mL

SMILES: Oc1cc(O)cc(/C=C/c2ccccc2)c1
- Activity (Cladosporium herbarum [1]): Active

SMILES: COc1cc(-c2cc3c(O)cccc3o2)c(C)c(O)c1C [STEMOFURAN E]
- Activity (Cladosporium herbarum [1]): Active
- EC50 (Botrytis cinerea [3]): 26 µg/mL (≈ 91.4 µM)
- EC90 (Botrytis cinerea [3]): > 200 µg/mL
- MIC (Botrytis cinerea [3]): > 200 µg/mL
- EC50 (Alternaria citri): 5 µg/mL (≈ 17.6 µM)
- EC90 (Alternaria citri): > 200 µg/mL
- MIC (Alternaria citri): > 200 µg/mL
- EC50 (Cladosporium herbarum [4]): 0.8 µg/mL (≈ 2.81 µM)
- EC90 (Cladosporium herbarum [4]): > 200 µg/mL
- MIC (Cladosporium herbarum [4]): > 200 µg/mL
- EC50 (Fusarium avenaceum [5]): 18 µg/mL (≈ 63.3 µM)
- EC90 (Fusarium avenaceum [5]): > 200 µg/mL
- MIC (Fusarium avenaceum [5]): > 200 µg/mL

SMILES: COc1c(C)c(O)c(C)c(-c2cc3c(O)cccc3o2)c1C [STEMOFURAN F]
- Activity (Cladosporium herbarum [1]): Active
- inhibition (INH) (Botrytis cinerea [2]): 30%
- MIC (Botrytis cinerea [3]): > 200 µg/mL
- EC50 (Alternaria citri): 10 µg/mL (≈ 33.5 µM)
- EC90 (Alternaria citri): > 200 µg/mL
- MIC (Alternaria citri): > 200 µg/mL
- EC50 (Cladosporium herbarum [4]): 79 µg/mL (≈ 265 µM)
- EC90 (Cladosporium herbarum [4]): > 200 µg/mL
- MIC (Cladosporium herbarum [4]): > 200 µg/mL
- inhibition (INH) (Fusarium avenaceum [6]): 30%
- MIC (Fusarium avenaceum [5]): > 200 µg/mL

SMILES: COc1cc(O)c(C)c(CCc2cccc(O)c2OC)c1
- Activity (Cladosporium herbarum [1]): Active

SMILES: Cc1c(O)cc(CCc2ccccc2)cc1O [STILBOSTEMIN B]
- EC50 (Pyricularia grisea): 3 µg/mL (≈ 13.1 µM)
- EC90 (Pyricularia grisea): 371 µg/mL (≈ 1630 µM)
- MIC (Pyricularia grisea): 100 µg/mL (≈ 438 µM)
- Activity (Cladosporium herbarum [1]): Active
- EC50 (Botrytis cinerea [3]): 10 µg/mL (≈ 43.8 µM)
- EC90 (Botrytis cinerea [3]): > 200 µg/mL
- MIC (Botrytis cinerea [3]): > 200 µg/mL
- EC50 (Alternaria citri): 5 µg/mL (≈ 21.9 µM)
- EC90 (Alternaria citri): > 200 µg/mL
- MIC (Alternaria citri): 200 µg/mL (≈ 876 µM)
- EC50 (Cladosporium herbarum [4]): 15 µg/mL (≈ 65.7 µM)
- EC90 (Cladosporium herbarum [4]): > 200 µg/mL
- MIC (Cladosporium herbarum [4]): > 200 µg/mL
- EC50 (Fusarium avenaceum [5]): 16 µg/mL (≈ 70.1 µM)
- EC90 (Fusarium avenaceum [5]): > 200 µg/mL
- MIC (Fusarium avenaceum [5]): > 200 µg/mL

SMILES: Cc1c(O)cc(/C=C/c2ccccc2)cc1O
- Activity (Cladosporium herbarum [1]): Active

SMILES: COc1cc(-c2cc3c(O)cccc3o2)c(C)c(OC)c1C [STEMOFURAN J]
- EC50 (Pyricularia grisea): 0.9 µg/mL (≈ 3.02 µM)
- EC90 (Pyricularia grisea): 8.5 µg/mL (≈ 28.5 µM)
- MIC (Pyricularia grisea): 25 µg/mL (≈ 83.8 µM)
- EC50 (Botrytis cinerea [3]): 50 µg/mL (≈ 168 µM)
- EC90 (Botrytis cinerea [3]): > 200 µg/mL
- MIC (Botrytis cinerea [3]): > 200 µg/mL
- EC50 (Alternaria citri): 50 µg/mL (≈ 168 µM)
- EC90 (Alternaria citri): > 200 µg/mL
- MIC (Alternaria citri): > 200 µg/mL
- EC50 (Cladosporium herbarum [4]): 34 µg/mL (≈ 114 µM)
- EC90 (Cladosporium herbarum [4]): > 200 µg/mL
- MIC (Cladosporium herbarum [4]): > 200 µg/mL
- EC50 (Fusarium avenaceum [5]): 32 µg/mL (≈ 107 µM)
- EC90 (Fusarium avenaceum [5]): > 200 µg/mL
- MIC (Fusarium avenaceum [5]): > 200 µg/mL

SMILES: Cc1c(O)cc(-c2cc3ccccc3o2)cc1O [STEMOFURAN C]
- EC50 (Pyricularia grisea): 3.2 µg/mL (≈ 13.3 µM)
- EC90 (Pyricularia grisea): 30 µg/mL (≈ 125 µM)
- MIC (Pyricularia grisea): 50 µg/mL (≈ 208 µM)
- Activity (Cladosporium herbarum [1]): Active
- EC50 (Botrytis cinerea [3]): 29 µg/mL (≈ 121 µM)
- EC90 (Botrytis cinerea [3]): > 200 µg/mL
- MIC (Botrytis cinerea [3]): > 200 µg/mL
- EC50 (Alternaria citri): 7 µg/mL (≈ 29.1 µM)
- EC90 (Alternaria citri): 528 µg/mL (≈ 2200 µM)
- MIC (Alternaria citri): > 200 µg/mL
- EC50 (Cladosporium herbarum [4]): 8 µg/mL (≈ 33.3 µM)
- EC90 (Cladosporium herbarum [4]): > 200 µg/mL
- MIC (Cladosporium herbarum [4]): > 200 µg/mL
- EC50 (Fusarium avenaceum [5]): 21 µg/mL (≈ 87.4 µM)
- EC90 (Fusarium avenaceum [5]): > 200 µg/mL
- MIC (Fusarium avenaceum [5]): > 200 µg/mL

SMILES: CCCCNC(=O)n1c(NC(=O)OC)nc2ccccc21 [BENOMYL]
- inhibition (INH) (Botrytis cinerea [7]): 85%
- EC90 (Pyricularia grisea): 84 µg/mL (≈ 289 µM)
- MIC (Pyricularia grisea): 200 µg/mL (≈ 689 µM)
- MIC (Botrytis cinerea [3]): > 200 µg/mL
- EC50 (Alternaria citri): > 200 µg/mL
- EC90 (Alternaria citri): > 200 µg/mL
- MIC (Alternaria citri): > 200 µg/mL
- MIC (Cladosporium herbarum [4]): > 200 µg/mL
- inhibition (INH) (Cladosporium herbarum [8]): 85%
- EC50 (Fusarium avenaceum [5]): 0.02 µg/mL (≈ 0.0689 µM)
- EC90 (Fusarium avenaceum [5]): > 200 µg/mL
- MIC (Fusarium avenaceum [5]): 100 µg/mL (≈ 344 µM)

SMILES: COc1cc(O)cc(CCc2cccc(O)c2OC)c1
- Activity (Cladosporium herbarum [1]): Active

SMILES: Cc1c(O)cc(CCc2ccccc2O)cc1O
- Activity (Cladosporium herbarum [1]): Active

SMILES: COc1cc(-c2cc3c(O)c(C)ccc3o2)c(C)c(O)c1C [STEMOFURAN G]
- inhibition (INH) (Botrytis cinerea [2]): 30%
- MIC (Botrytis cinerea [3]): > 200 µg/mL
- EC50 (Alternaria citri): 14 µg/mL (≈ 46.9 µM)
- EC90 (Alternaria citri): > 200 µg/mL
- MIC (Alternaria citri): > 200 µg/mL
- EC50 (Cladosporium herbarum [4]): > 200 µg/mL
- EC90 (Cladosporium herbarum [4]): > 200 µg/mL
- MIC (Cladosporium herbarum [4]): > 200 µg/mL
- inhibition (INH) (Fusarium avenaceum [6]): 30%
- MIC (Fusarium avenaceum [5]): > 200 µg/mL

SMILES: COc1ccccc1CCc1cc(O)c(C)c(O)c1 [STILBOSTEMIN D]
- EC50 (Pyricularia grisea): 3 µg/mL (≈ 11.6 µM)
- EC90 (Pyricularia grisea): 152 µg/mL (≈ 588 µM)
- MIC (Pyricularia grisea): 100 µg/mL (≈ 387 µM)
- Activity (Cladosporium herbarum [1]): Active
- EC50 (Botrytis cinerea [3]): 11 µg/mL (≈ 42.6 µM)
- EC90 (Botrytis cinerea [3]): > 200 µg/mL
- MIC (Botrytis cinerea [3]): > 200 µg/mL
- EC50 (Alternaria citri): 19 µg/mL (≈ 73.6 µM)
- EC90 (Alternaria citri): > 200 µg/mL
- MIC (Alternaria citri): > 200 µg/mL
- EC50 (Cladosporium herbarum [4]): 17 µg/mL (≈ 65.8 µM)
- EC90 (Cladosporium herbarum [4]): > 200 µg/mL
- MIC (Cladosporium herbarum [4]): > 200 µg/mL
- EC50 (Fusarium avenaceum [5]): 57 µg/mL (≈ 221 µM)
- EC90 (Fusarium avenaceum [5]): > 200 µg/mL
- MIC (Fusarium avenaceum [5]): > 200 µg/mL
